Screening results: PubChem, several laboratories
Hits are enriched below; roughly 2.2% of the tested compounds scored in any of these assays.
V-ATPase pH: yeast V-ATPase proton transport regulation by pHLuorin; response, % at 10 µM; hit rate 0.37% among 350,000; AID 504577; S. cerevisiae, pHLuorin cytosolic pH fluorescence; in the data active = response mostly above about 7.3%, no sharp cut-off; inactive = mostly below about 5.4%; also: actives read high
Env fusion inh: blocks HIV Env-driven cell-cell fusion | HeLa-JRFL Env/CEM21 cell fusion, luciferase | inhibition, % at 12.3 µM | hit rate 1.1% among 360,000 | AID 651610;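 active = mean replicate inhibition score of at least 50 and every replicate individually at or above 50; inconclusive = only one of the two criteria met; inactive = mean below 50 and not all replicates reaching 50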;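 also: 0% = plate neutral controls and 100% = maraviroc near 300 nM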
NR2E3 ag-1: human photoreceptor-specific nuclear receptor agonism; Q9Y5X4; hit rate 0.35% among 360,000; CHO-S Gal4-NCOR/VP16-NR2E3 two-hybrid, luciferase; inhibition of corepressor binding, % at 3.98 µM;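 active = inhibition above the mean of all tested compounds plus 3 SD, cut at about 70% in these data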;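 also: 0% = DMSO with NR2E3 transfected cells and 100% = cells lacking NR2E3 construct; higher means lower luciferase signal from less NR2E3 corepressor binding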
FXN GAA850 act: increases GAA850 frataxin promoter reporter activity; HEK293 lucGAA850 FXN promoter luciferase reporter, 24 h; percent of 10 µM SAHA response; activation, % at 6 µM; hit rate 0.56% among 360,000;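 active = activation above the average of all compounds screened plus 3 SD, cutoff fixed separately per campaign, cut at about 7.5% in these data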;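 also: 0% = DMSO wells and 100% = 10 µM SAHA wells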
NR2E3 ag-2: agonists of human nuclear receptor NR2E3; AID 2300; hit rate 0.12% among 320,000; GST-NR2E3/biotin-RetCOR TR-FRET, 1536-well; inhibition of corepressor binding, % at 4.78 µM; Q9Y5X4;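 active = percent inhibition above the cutoff of mean plus 3 SD of all tested compounds, set per screening campaign, cut at about 20% in these data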;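 also: 0% = DMSO wells and 100% = biotin wells as full block of FRET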
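System: GST-NR2E3 and biotin-RetCOR proteins; probe or stimulus: 7 nM biotin-RetCOR; doses: compound at 4.8 µM, single dose; schedule: Compound–protein incubation for 5 h at 4 °C; detection: time-resolved FRET; read-out: percent inhibition; controls: biotin wells as high control, 0.6% DMSO wells as low control; format: 1536-well plates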
GalR3 antag: blocks the human galanin receptor 3 | O60755 | HEK293 GalR3-CNG cAMP membrane potential fluorescence; galR3 body fused to GalR1 C-terminus | inhibition, % at 3 µM | hit rate 0.44% among 360,000 | AID 651719;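 active = inhibition above the screen-wide average plus 3 SD, cut at about 13% in these data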;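 also: forskolin and galanin both at EC90 stimulate the cells; cAMP rise reported by CNG channel membrane potential dye signal; 0% = forskolin plus galanin with DMSO and 100% = forskolin alone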
Target sequence (O60755 1-299 limits assumed): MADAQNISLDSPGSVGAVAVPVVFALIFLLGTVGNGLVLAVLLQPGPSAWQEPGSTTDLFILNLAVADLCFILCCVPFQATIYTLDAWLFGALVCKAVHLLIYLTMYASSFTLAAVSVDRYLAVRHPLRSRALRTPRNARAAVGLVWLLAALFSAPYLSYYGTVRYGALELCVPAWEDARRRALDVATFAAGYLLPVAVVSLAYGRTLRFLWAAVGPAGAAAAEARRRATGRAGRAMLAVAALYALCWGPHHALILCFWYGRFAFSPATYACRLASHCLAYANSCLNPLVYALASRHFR
* marks the source's active call; other numbers are inactive results; ? = inconclusive; / = not tested or not shown; [ ] = another dose, or the depositor's remark.

SMILES	V-ATPase pH	Env fusion inh	NR2E3 ag-1	FXN GAA850 act	NR2E3 ag-2	GalR3 antag
Cc1ccc(N2C(=O)NC(=O)/C(=C\c3ccoc3)C2=O)cc1	5.9*	10	10	4	7	-3
COC(=O)[C@H]1[C@H](CO)[C@H]2Cn3c(cccc3=O)[C@@H]1N2CCc1ccccc1	/	-8[16.7 µM]	/	/	/	/
C[C@]12CCC3C(CC[C@H]4C[C@@H](O)CC[C@]34C)[C@H]1C=CC2=O (some centres undefined)	0	-2	27	9.4*	/	-4
COCCNC(=O)N1[C@H]2CC[C@@H]1C(C(=O)OC)=C(c1ccc(-c3ccccc3)c(F)c1)C2	-2	57*	31	-7	-3	-2
COC(=O)[C@H]1[C@H](CO)[C@H]2Cn3c(ccc(-c4ccccc4F)c3=O)[C@@H]1N2	/	6[16.7 µM]	/	/	/	/
CC12CCC(O)CC1CCC1C2CCC2(C)C(C3=CC(=O)OC3)C(O)CC12O (centres undefined)	-6	74*	-9	-12	/	12
C[C@]12CC[C@H]3[C@@H](CCC4=CC(=O)CC[C@@H]43)[C@@H]1CC[C@@H]2O	0	/	-18	1	/	-5
CN(C)Cc1ccccc1OC(=O)N(C)C	1	/	-11	0	4	2
COC(=O)[C@H]1[C@H](CO)[C@H]2Cn3c(ccc(C4=CCCC4)c3=O)[C@@H]1N2C(=O)C1CCCCC1	/	-6[16.7 µM]	/	/	/	/
CCC(C)(C)n1nnnc1C(c1cccs1)N1CC=C(c2ccc(F)cc2)CC1 (centres undefined)	3	96*	-21	-1	-1	-12
CCOc1cc(CNCCc2c[nH]c3ccccc23)cc(Cl)c1OC	0	68*	6	2	-3	-10
CN(C)P(=O)(N(C)C)N1CC1	2	-7	9	-2	/	-1
COC(=O)C1=C(c2ccccc2OCc2ccccc2)C[C@@H]2CC[C@H]1N2C(=O)NCCOc1ccccc1Cl	1	9	-6	-3	4	-8
COC1C(O)C(C)OC(OC2CCC3(C)C(CCC4C3C(O)CC3(C)C(C5=CC(=O)OC5)CCC43O)C2)C1O (centres undefined)	-5	86*	3	-15	/	28*
C[C@@H]1CN([C@H](C)CO)C(=O)CCCn2cc(nn2)CO[C@@H]1CN(C)C(=O)Oc1ccc2ccccc2c1	/	-2[16.7 µM]	/	/	/	/
Cc1ccc([C@@H]2C[C@H]3[C@@H](CN2S(=O)(=O)c2ccc(Cl)cc2)C(=O)C[C@@H](c2ccccc2F)N3S(=O)(=O)c2ccc(C)cc2)cc1	-2	-17	-5	-2	/	-4
O=C(O)[C@H]1[C@H](CO)[C@H]2Cn3c(ccc(-c4ccc(F)cc4)c3=O)[C@@H]1N2CC1CCCC1	/	-10[16.7 µM]	/	/	/	/
CCSc1nnc([C@@H](N)Cc2c[nH]c3ccccc23)o1	-1	-28	-14	2	0	-4
Cc1ccc(OC(=O)N(C)C[C@H]2OCc3cnnn3CCCC(=O)N([C@@H](C)CO)C[C@@H]2C)cc1	/	7	/	/	/	-4
NC(=O)c1c(Br)n(C2OC(CO)C(O)C2O)c2ncnc(N)c12 (centres undefined)	-3	71*	-12	-6	/	-3
CCCCCCn1c(=O)c(C(=O)Nc2ncccc2C)c(O)c2ccccc21	-1	83*	0	1	2	-12
CC(=O)Nc1ccc(C=C2C(=O)NC(=O)NC2=O)cc1	-2	63*	6	1	/	3
C[C@H]1CCC[C@@H](O)CCC/C=C/c2cc(O)cc(O)c2C(=O)O1	-4	-95	25	-4	3	-3
Cc1cccc(NC(=O)CSc2nnc([C@@H](N)Cc3c[nH]c4ccccc34)o2)c1C	-1	55*	17	-2	-1	-1
CCCCCCCCn1sccc1=O	37*	/	23	-1	-2	-5
SMILES	V-ATPase pH	Env fusion inh	NR2E3 ag-1	FXN GAA850 act	NR2E3 ag-2	GalR3 antag
CNc1ccc2nc3ccccc3[n+](C)c2c1	2	-6	-30	-8	-29	-9
CC=Cc1ccc2n(c1=O)C[C@H]1[C@H](CO)[C@@H](C(=O)O)[C@@H]2N1S(=O)(=O)c1ccccc1F (mixture of isomers)	/	8[16.7 µM]	/	/	/	/
Cc1nc(N2CCN(Cc3ccc4c(c3)OCO4)CC2)[nH]c(=O)c1C	4	-5	-8	0	/	-12
COC(=O)C1=C(c2ccc(F)cc2OCc2ccccc2)C[C@@H]2CC[C@H]1N2C(=O)NC1Cc2ccccc2C1	5	57*	3	-2	0	-3
C[n+]1c2ccccc2nc2ccc(NCCO)cc21	-2	57*	-39	-2	-22	-9
Cc1cc(OCC(=O)N2CCC(C(N)=O)CC2)c2c3c(c(=O)oc2c1)CCCC3	0	/	-5	-1	2	-6
CC1CN(c2ccc([N+](=O)[O-])c3cccnc23)CC(C)N1 (centres undefined)	1	/	-2	9.6*	2	-4
COC(=O)[C@@H]1[C@@H](CO)[C@@H]2Cn3c(cccc3=O)[C@H]1N2CCc1ccccc1	/	6[16.7 µM]	/	/	/	/
CCCC[C@@H](C)C[C@@H](C)C(=O)N(C)[C@@H](CC(C)C)C(=O)N[C@H](C(=O)N(C)[C@H](C(=O)N1C[C@@H](O)C[C@H]1C(=O)N1C(=O)C=C[C@@H]1C)C(C)C)C(C)OC(C)=O (some centres undefined)	-3	/	82*	7	/	/
CN1C(=O)C2C[C@@]3(Br)c4ccccc4N(OOSc4ccccc4)[C@H]3N2C(=O)[C@@H]1Cc1ccccc1 (some centres undefined)	-3	77*	-10	6	0	1
Cc1ccc(C(=O)N[C@@H](C)CN2C3=NC[C@@H](Cc4ccccc4)N3C[C@H]2Cc2ccc(O)cc2)cc1Br	/	75*	/	/	4	-5
COc1ccc(OC)c(N2C(=O)/C(=C/c3ccco3)C(=O)NC2=S)c1	/	/	/	/	15	/
CC12CCC(O)CC1CCC1C2CCC2(C)C(C3=CC(=O)OC3)CCC12O (centres undefined)	2	87*	-27	-14	/	30*
COC(=O)[C@@H]1[C@@H](CO)[C@@H]2Cn3c(ccc(-c4cccnc4)c3=O)[C@H]1N2S(=O)(=O)c1ccccc1C	/	1[16.7 µM]	/	/	/	/
CCCN1[C@@H]2c3cccc(=O)n3C[C@H]1[C@H](CO)[C@H]2C(=O)N(C)C	/	-9[16.7 µM]	/	/	/	/
O=[N+]([O-])c1ccc(N2CCCC2)c2ncccc12	-3	-1	-4	2	2	6
O=C(O)C[C@@H]1CC[C@H]2NC[C@H](O)COC[C@@H]2O1	/	-11[16.7 µM]	/	/	/	/
CCCCNC(=O)c1c(N)n(CCCOC)c2nc3ccccc3nc12	1	14	-22	-3	4	-8
